Measurements published in ChEMBL document CHEMBL1136724 (J Med Chem, 2003).

Experiments:
[1] = target: Nitric oxide synthase, inducible (Homo sapiens, UniProt P35228); assay: Inhibitory activity of compound against human inducible nitric oxide synthase
Nitric oxide synthase 3 = target: T1, Nitric oxide synthase 3 (Homo sapiens, UniProt P29474); assay: Inhibitory activity against human endothelial nitric oxide synthase
T1 sequence (P29474 whole entry): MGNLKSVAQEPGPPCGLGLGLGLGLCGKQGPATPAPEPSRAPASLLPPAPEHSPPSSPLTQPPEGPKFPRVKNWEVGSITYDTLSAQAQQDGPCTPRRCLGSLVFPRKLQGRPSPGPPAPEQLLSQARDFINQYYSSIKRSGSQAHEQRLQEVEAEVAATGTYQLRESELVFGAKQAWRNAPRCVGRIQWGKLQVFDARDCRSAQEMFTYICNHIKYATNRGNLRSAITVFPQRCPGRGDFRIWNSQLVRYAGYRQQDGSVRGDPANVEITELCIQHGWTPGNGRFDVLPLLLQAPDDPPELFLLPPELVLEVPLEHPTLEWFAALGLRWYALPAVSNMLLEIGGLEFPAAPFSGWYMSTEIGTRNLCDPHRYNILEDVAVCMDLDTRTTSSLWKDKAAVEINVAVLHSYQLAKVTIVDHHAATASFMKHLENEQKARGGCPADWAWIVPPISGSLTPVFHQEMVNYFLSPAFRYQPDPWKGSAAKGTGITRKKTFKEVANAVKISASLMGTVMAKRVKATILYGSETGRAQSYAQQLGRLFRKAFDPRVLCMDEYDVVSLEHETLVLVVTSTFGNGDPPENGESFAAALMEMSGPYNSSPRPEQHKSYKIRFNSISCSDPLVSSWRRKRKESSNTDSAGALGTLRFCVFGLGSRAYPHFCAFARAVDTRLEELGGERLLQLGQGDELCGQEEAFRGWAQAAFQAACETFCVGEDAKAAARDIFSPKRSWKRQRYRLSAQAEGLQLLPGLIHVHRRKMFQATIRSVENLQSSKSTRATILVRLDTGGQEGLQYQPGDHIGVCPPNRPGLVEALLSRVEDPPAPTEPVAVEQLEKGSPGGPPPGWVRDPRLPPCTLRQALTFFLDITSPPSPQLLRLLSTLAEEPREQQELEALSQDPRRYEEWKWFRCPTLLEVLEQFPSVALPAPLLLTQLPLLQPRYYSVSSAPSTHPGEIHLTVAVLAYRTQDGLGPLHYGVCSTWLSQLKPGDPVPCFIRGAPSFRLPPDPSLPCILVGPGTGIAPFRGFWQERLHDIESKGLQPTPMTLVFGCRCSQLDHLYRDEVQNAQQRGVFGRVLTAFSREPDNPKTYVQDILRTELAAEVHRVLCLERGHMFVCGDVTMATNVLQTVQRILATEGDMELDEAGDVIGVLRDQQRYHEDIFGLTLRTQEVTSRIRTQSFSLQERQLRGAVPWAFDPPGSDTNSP

Nitric oxide synthase 1 [2] = target: T2, Nitric oxide synthase 1 (Homo sapiens, UniProt P29475); assay: Inhibitory activity against human neuronal nitric oxide synthase
T2 sequence (P29475 whole entry): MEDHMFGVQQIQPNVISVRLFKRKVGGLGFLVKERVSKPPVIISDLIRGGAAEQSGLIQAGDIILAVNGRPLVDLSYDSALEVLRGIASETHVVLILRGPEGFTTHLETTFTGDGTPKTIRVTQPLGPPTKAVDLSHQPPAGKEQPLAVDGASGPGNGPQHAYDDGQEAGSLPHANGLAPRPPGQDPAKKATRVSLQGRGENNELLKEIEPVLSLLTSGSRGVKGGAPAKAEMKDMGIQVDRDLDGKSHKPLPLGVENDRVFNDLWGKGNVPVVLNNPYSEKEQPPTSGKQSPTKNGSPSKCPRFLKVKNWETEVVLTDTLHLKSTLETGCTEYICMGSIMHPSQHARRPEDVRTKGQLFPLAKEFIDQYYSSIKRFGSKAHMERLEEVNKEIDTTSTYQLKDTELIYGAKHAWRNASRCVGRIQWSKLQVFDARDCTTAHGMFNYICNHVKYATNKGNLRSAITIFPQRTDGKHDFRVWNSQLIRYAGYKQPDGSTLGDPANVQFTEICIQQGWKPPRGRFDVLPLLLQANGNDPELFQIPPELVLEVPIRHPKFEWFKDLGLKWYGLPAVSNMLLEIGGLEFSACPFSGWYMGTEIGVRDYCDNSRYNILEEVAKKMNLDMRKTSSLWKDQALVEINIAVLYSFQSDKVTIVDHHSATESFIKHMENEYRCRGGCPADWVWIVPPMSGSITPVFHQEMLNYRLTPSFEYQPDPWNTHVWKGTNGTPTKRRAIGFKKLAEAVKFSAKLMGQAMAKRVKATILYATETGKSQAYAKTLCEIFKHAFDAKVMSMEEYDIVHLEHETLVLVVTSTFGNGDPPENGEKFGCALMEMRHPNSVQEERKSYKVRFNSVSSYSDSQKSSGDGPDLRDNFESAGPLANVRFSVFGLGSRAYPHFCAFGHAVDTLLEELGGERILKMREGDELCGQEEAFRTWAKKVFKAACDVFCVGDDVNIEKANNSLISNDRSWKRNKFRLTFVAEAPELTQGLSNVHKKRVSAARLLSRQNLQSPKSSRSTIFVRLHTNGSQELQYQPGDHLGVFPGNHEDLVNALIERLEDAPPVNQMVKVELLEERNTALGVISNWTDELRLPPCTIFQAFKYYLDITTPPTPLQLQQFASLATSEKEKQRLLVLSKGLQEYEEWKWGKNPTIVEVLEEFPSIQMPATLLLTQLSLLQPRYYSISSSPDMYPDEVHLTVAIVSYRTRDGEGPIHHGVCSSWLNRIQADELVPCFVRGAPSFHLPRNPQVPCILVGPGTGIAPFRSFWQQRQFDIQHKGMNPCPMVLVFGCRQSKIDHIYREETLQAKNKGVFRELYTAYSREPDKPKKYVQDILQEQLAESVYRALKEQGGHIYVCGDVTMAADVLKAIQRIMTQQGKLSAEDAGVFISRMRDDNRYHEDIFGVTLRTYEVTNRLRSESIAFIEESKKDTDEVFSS

DLD-1 = assay: Inhibitory activity against synthesis of inducible nitric oxide synthase by DLD-1 cells; format: functional, cell-based; details: Homo sapiens
In short: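 Intact human DLD-1 cells preincubated with a cytokine cocktail to induce NO production; inhibition of NO production measured; IC50 is the mean of at least two separate measurements.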

[3] = target: T3, Nitric oxide synthase 3 (Homo sapiens) (UniProt P29474); assay: Inhibitory activity of 100 uM compound against human endothelial nitric oxide synthase; Range is […]%-[…]%
T3 sequence (whole entry): T1 sequence (P29474 whole entry)

Nitric oxide synthase 1 [4] = target: T2, Nitric oxide synthase 1; assay: Inhibitory activity of 100 uM compound against human neuronal nitric oxide synthase; Range is […]%-[…]%
Rattus norvegicus [5] = assay: Inhibition of LPS induced nitrite production in rat following 4 hr of oral administration; format: functional; details: read-out: ID50 (the source's name)
[6] = target: T3, Nitric oxide synthase 3 (Homo sapiens); assay: Inhibitory activity of 100 uM compound against human endothelial nitric oxide synthase
[7] = Pharmacokinetic parameter pKa for amidine group of compound was evaluated; format: physicochemical
Rattus norvegicus [8] = species on record: Rattus norvegicus; assay: animal or person
[9] = target: T3, Nitric oxide synthase 3 (Homo sapiens); assay: Inhibitory activity of 100 uM compound against human endothelial nitric oxide synthase; range is […]%-[…]%; details: at 100 µM
Nitric oxide synthase 1 [10] = target: T2, Nitric oxide synthase 1; assay: Inhibitory activity of 100 uM compound against human neuronal nitric oxide synthase; range is […]%-[…]%; details: at 100 µM

Nitric oxide synthase, inducible, sequence (P35228 whole entry): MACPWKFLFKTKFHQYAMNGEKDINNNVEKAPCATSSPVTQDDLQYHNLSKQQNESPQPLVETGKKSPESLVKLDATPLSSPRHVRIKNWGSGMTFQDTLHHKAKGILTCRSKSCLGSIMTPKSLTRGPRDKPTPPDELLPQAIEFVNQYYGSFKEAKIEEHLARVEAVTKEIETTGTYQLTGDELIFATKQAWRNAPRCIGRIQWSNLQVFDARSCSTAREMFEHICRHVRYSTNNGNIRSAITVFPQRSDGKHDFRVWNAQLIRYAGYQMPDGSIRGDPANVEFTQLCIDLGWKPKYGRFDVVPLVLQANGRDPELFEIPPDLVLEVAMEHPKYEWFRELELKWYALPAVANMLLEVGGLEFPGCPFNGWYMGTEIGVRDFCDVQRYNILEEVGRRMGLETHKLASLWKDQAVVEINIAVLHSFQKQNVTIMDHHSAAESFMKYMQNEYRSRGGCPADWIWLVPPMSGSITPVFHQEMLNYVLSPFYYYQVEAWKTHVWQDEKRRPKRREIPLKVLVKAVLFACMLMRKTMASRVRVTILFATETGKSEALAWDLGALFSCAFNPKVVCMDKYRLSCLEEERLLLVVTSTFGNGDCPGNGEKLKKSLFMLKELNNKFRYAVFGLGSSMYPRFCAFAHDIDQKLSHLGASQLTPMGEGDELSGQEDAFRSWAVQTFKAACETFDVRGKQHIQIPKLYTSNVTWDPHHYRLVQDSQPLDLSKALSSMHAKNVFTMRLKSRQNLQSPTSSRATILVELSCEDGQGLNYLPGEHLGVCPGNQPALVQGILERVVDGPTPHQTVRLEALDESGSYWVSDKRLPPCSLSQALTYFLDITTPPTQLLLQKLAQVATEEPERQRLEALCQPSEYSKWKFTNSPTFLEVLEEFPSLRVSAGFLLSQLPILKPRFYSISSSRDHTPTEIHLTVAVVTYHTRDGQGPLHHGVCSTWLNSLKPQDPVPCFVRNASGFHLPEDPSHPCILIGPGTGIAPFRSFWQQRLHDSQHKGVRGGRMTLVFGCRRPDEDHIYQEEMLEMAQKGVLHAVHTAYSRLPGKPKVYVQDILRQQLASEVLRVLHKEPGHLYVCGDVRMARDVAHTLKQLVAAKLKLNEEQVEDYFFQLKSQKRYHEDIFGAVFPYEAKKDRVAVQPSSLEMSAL

Compound | IC50 [1] | IC50 (Nitric oxide synthase 1 [2]) | IC50 (DLD-1) | ED50 (Rattus norvegicus [5]) | also measured
CCC1(C)N=C(N)c2ccccc2N1 (configuration not stated) | 32 µM | – | – | – | –
NC1=NC2(CCNCC2)Nc2ccccc21 | ~50 µM | – | – | – | –
N=C(N)NN [PIMAGEDINE] | 3.9 µM | 5.9 µM | > 1000 µM | – | IC50 (Nitric oxide synthase 3): 100 µM
CSCCOC(=O)N1CCC2(CC1)N=C(N)c1c(F)cccc1N2 | 0.039 µM | – | 11 µM | – | inhibition [3]: 50%; inhibition (Nitric oxide synthase 1 [4]): 50%
NC1=NC(C2CCC2)Nc2cccc(F)c21 (configuration not stated) | 0.02 µM | 1 µM | 1.2 µM | > 30 µmol/kg | IC50 (Nitric oxide synthase 3): 4.6 µM
NC1=NC(c2ccc(F)cc2)Nc2cccc(F)c21 (configuration not stated) | 0.05 µM | 3.5 µM | 4 µM | > 30 µmol/kg | inhibition [6]: < 25%
NC1=NC(c2cccs2)Nc2ccccc21 (configuration not stated) | 0.4 µM | – | – | – | –
CNC(=N)NCCC[C@H](N)C(=O)O [TILARGININE] | – | – | 21 µM | 700 µmol/kg | –
NC1=NC(C2CC2)Nc2ccccc21 (configuration not stated) | 1.1 µM | – | – | – | –
N#Cc1ccc(C(=O)N2CCC3(CC2)N=C(N)c2c(F)cccc2N3)cc1 | 0.027 µM | 12 µM | 4.5 µM | 14 µmol/kg | inhibition [3]: 50%; pKa [7]: 9.1
NC1=NC(c2ccco2)Nc2c(F)ccc(F)c21 (configuration not stated) | 0.002 µM | 0.06 µM | 0.2 µM | 16 µmol/kg | IC50 (Nitric oxide synthase 3): 0.18 µM
NC1=NC2(CCN(C(=O)c3ccsc3)CC2)Nc2cccc(F)c21 | 0.067 µM | 70 µM | 12 µM | – | inhibition [6]: < 25%
NC1=NC(c2ccco2)Nc2ccccc21 (configuration not stated) | 0.2 µM | – | – | – | –
NC1=NC(C2CCCC2)Nc2ccccc21 (configuration not stated) | 4.5 µM | – | – | – | –
COC(=O)[C@@H](N)CCCNC(=N)N[N+](=O)[O-] [L-NAME] | – | 0.15 µM | > 300 µM | > 300 µmol/kg | –
N#Cc1ccc(C(=O)N2CCC3(CC2)N=C(N)c2c(F)ccc(F)c2N3)cn1 | – | – | 0.9 µM | 3 µmol/kg | inhibition [3]: 50%; ED50 (Rattus norvegicus [8]): ~10 µmol/kg
CCOC(=O)N1CCC2(CC1)N=C(N)c1sccc1N2 | 0.3 µM | 50 µM | > 500 µM | – | IC50 (Nitric oxide synthase 3): 100 µM
CC1(C)N=C(N)c2ccccc2N1 | 52 µM | – | – | – | –
CC1N=C(N)c2ccccc2N1 (configuration not stated) | 9.8 µM | – | – | – | –
N#Cc1ccc(C(=O)N2CCC3(CC2)N=C(N)c2c(F)ccc(F)c2N3)cc1 | 0.048 µM | 3.3 µM | 1.6 µM | 3 µmol/kg | inhibition [3]: 50%; pKa [7]: 8.4
CCOC(=O)N1CCC2(CC1)N=C(N)c1c(F)cccc1N2 | 0.035 µM | 40 µM | 9.6 µM | – | IC50 (Nitric oxide synthase 3): 100 µM
CCOC(=O)N1CCC2(CC1)N=C(N)c1c(Cl)cccc1N2 | 0.047 µM | – | 9.2 µM | – | inhibition [9]: 50%; inhibition (Nitric oxide synthase 1 [10]): 50%
NC1=NC(C2CCC2)Nc2ccccc21 (configuration not stated) | 1.1 µM | – | – | – | –
CC(=N)NCCCC[C@H](N)C(=O)O [L-NIL] | 0.1 µM | 1.5 µM | 2.8 µM | 9 µmol/kg | IC50 (Nitric oxide synthase 3): 2.6 µM
NC1=NC(c2ccccc2)Nc2ccccc21 (configuration not stated) | 2.5 µM | – | – | – | –
CCC1N=C(N)c2ccccc2N1 (configuration not stated) | 0.9 µM | – | – | – | –
NC1=NCNc2ccccc21 | 40 µM | – | – | – | –
